Source: publication PMC6104147 (Journal of Pharmaceutical Analysis, 2018)

Key:
Stock solution stability = assay type: physicochemical; settings: stock solution in methanol; for Long-term stability of stock solution, time with no significant change: 5 °C
How it was run: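 Methanol stock solutions of the analyte (500 µg/mL) and its deuterated internal standard (100 µg/mL) were tested for short-term and long-term stability. Working solutions were made by dilution in methanol. Stock and working solutions were stored at 2–8 °C.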

PDE-5 = settings: cited from earlier work
[1] = assay type: in vivo, human
How it was run: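 Single oral 20 mg tablet dose, test vs reference formulation, given fasting to 24 healthy Indian subjects. The test compound was measured in plasma by LC-MS/MS with a deuterated internal standard. 200 µL plasma was extracted on Strata-X-C SPE and run on a Synergi Hydro-RP C18 column. Mobile phase was methanol:10 mM ammonium formate pH 4.0 (90:10) at 0.9 mL/min, with positive ESI MRM. Calibration range was 0.50–500 ng/mL, and non-compartmental PK was calculated.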

[2] = Stability of tadalafil in human plasma under storage and process conditions; assay type: in vitro ADME
Whole blood stability = assay type: in vitro ADME, human; settings: 25 °C
[3] = cited from earlier work
[4] = 20 mg oral, fasting, 24 subjects

SMILES | Long-term stability of stock solution, time with no significant change (Stock solution stability) | Short-term stability of stock solution, time remained stable (Stock solution stability; room temperature) | Selectivity for PDE-5 over other PDE isozymes (PDE-5) [times] | Intra subject variation of AUC 0-inf [1, 4] [% CV] | Intra subject variation of AUC 0–168 h [1, 4] [% CV] | Intra subject variation of Cmax [1, 4] [% CV] | Cmax ([1]; male, human, plasma, po, 20 mg) [ng/mL] | Tmax ([1]; male, human, plasma, po, 20 mg) [h] | half-life ([1]; male, human, plasma, po, 20 mg) [h] | Ratios of mean log-transformed Cmax, AUC0–168 h and AUC0-inf and their 90% confidence intervals ([1]; test vs reference, overall range, acceptance criterion 80%–125%) | Time found stable in plasma at room temperature ([2]; controlled blank plasma) | Time stable in extracted plasma samples, room temperature ([2]; extracted plasma samples) [h] | Whole blood stability, time with no evidence of degradation (Whole blood stability) | Selectivity for PDE-5 over PDE-1–4 and PDE-7–10 (PDE-5) [times] | Bioavailability [3] | Fraction of the metabolized drug excreted in the urine [3]
[2H]C([2H])([2H])N1CC(=O)N2[C@H](c3ccc4c(c3)OCO4)c3[nH]c4ccccc4c3C[C@@H]2C1=O [TAD-d3, tadalafil-d3] | up to 10 days | up to 7 h |  |  |  |  |  |  |  |  |  |  |  |  |  | 
CCCc1nn(C)c2c(=O)[nH]c(-c3cc(S(=O)(=O)N4CCN(C)CC4)ccc3OCC)nc12 [sildenafil] |  |  | 41 |  |  |  |  |  |  |  |  |  |  |  |  | 
CN1CC(=O)N2[C@H](c3ccc4c(c3)OCO4)c3[nH]c4ccccc4c3C[C@@H]2C1=O [tadalafil] | up to 10 days |  |  | 11.56 | 10.09 | 9.53 | 396 | ~2.37 | 18.6 ± 2.47 | 99.2% to 110.9 | up to 12 h | 12 | up to 2 h | 1000 | approximately 80% | one third
